Reference: ChEMBL document CHEMBL3860034, “Development of Potent and Selective S. aureus Sortase A Inhibitors Based on Peptide Macrocycles” (ACS Med Chem Lett, 2016)
Calls of active or inactive are those of the source. The calls are words filed in the database; no cut-off is given here. *1 amine or outer side, *2 acyl side, *3 side chain or, on linkers, in order; H or OH if unused. Where a SMILES comes first, the peptide text is derived from it. Bridges are numbered along the chain shown (N, C = ends). TBMB = c1c(C[*:1])cc(C[*:3])cc1C[*:2]

Experiments:
[1] = target: T1, Sortase A (Staphylococcus aureus, UniProt Q9S446); test: Inhibition of Staphylococcus aureus His6-biotinylated SrtA expressed in Escherichia coli XL1-blue using Dabcyl-LPETG-Edans as substrate assessed as residual activity by fluorescence assay
T1 sequence (Q9S446 whole entry): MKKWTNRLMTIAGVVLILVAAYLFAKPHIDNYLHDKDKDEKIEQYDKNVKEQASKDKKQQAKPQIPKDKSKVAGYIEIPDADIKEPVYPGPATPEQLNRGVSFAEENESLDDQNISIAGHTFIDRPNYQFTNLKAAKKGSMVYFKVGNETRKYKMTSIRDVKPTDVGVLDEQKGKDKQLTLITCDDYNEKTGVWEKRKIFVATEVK
In short: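 (His)6-SrtA26−206 from E. coli XL1-blue, purified by Ni affinity and gel filtration. Enzyme at 2.5 μM incubated with varied peptide concentrations (up to 300 μM). Residual activity measured with 20 μM Dabcyl-LPETG-Edans and 200 μM triglycine in 50 mM Tris-Cl pH 7.4, 150 mM NaCl, 5 mM CaCl2, 0.1% BSA, 37 °C. Fluorescence read at ex 350/em 480 nm. Ki from Supporting Information equations; at least three measurements.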

[2] = target: T1, Sortase A; test: Binding affinity to Staphylococcus aureus His6-biotinylated SrtA expressed in Escherichia coli XL1-blue using fluorescein-tagged compound after 15 mins by fluorescence polarization
In short: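 Serial dilutions of SrtA mixed with 200 nM fluorescein-labeled bicyclic peptide in 50 mM Tris-Cl pH 7.4, 150 mM NaCl, 5 mM CaCl2; 15 min at room temperature. Fluorescence polarization read at 485 nm excitation / 535 nm emission. Kd obtained by nonlinear regression of polarization against total SrtA concentration.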

[3] = Inhibition of recombinant Staphylococcus aureus SrtA N24 deletion mutant by using abz-LPATG-dnp as substrate
[4] = target: T2, Sortase A (Staphylococcus aureus) (UniProt Q9S446); test: (§1) Inhibition of SrtA-mediated incorporation of Fluo-GSLPETGGS substrate to cell wall of Staphylococcus aureus Newman after 24 hrs by fluorescence assay; settings: Staphylococcus aureus subsp. aureus str. Newman
T2 sequence (whole entry): T1 sequence (Q9S446 whole entry)

[5] = target: T1, Sortase A; test: as §1; set-up: species or system Staphylococcus aureus subsp. aureus str. Newman
[6] = test system: Staphylococcus aureus; test: Induction of Fluo-GSLPETGGS substrate transfer to cell wall of SrtA knockout Staphylococcus aureus SKM12 at 1 mM after 24 hrs by fluorescence assay; assay type: functional
[7] = target: Urokinase-type plasminogen activator (Homo sapiens, UniProt P00749); test: Inhibition of human uPA using fluorogenic Z-Gly-Gly-Arg-AMC as substrate

Structure (SMILES) | Ki [1] | Kd [2] | also measured
CC(C)C[C@@H]1NC(=O)[C@H](CCC(N)=O)NC(=O)[C@@H]2CCCN2C(=O)[C@@H](NC(=O)[C@H](C)N)CSCc2cc3cc(c2)CSC[C@H](NC(=O)[C@@H]2CCCN2C(=O)[C@@H]2CCCN2C1=O)C(=O)N[C@@H](CCCNC(=N)N)NC(=O)[C@H](C(C)C)NC(=O)[C@H](CO)C(=O)N[C@H](C(=O)NCC(N)=O)CSC3 | 4.3 µM | 8.8 µM | –
O=S(=O)(O)c1cccc(-c2nn3c(-c4ccncc4)nnc3s2)c1 | – | – | IC50 [3]: 9.3 µM
CC(C)C[C@@H]1NC(=O)[C@H](CCC(N)=O)NC(=O)[C@@H]2CCCN2C(=O)[C@@H]2CSCc3cc(cc(c3)CSC[C@@H](C(=O)NCC(=O)O)NC(=O)[C@@H]3CCCN3C(=O)[C@@H]3CCCN3C1=O)CSC[C@H](NC(=O)[C@H](C)N)C(=O)N[C@@H](Cc1c[nH]cn1)C(=O)N[C@@H](CO)C(=O)N[C@@H](CCCNC(=N)N)C(=O)N2 (H-ACHSRCPQLPPCG-OH; linker 2-6-12 via TBMB) | 1.1 µM | – | inhibition [4]: Dose-dependent effect; IC50 [5]: 167 µM; Activity [6]: Active
CC(C)C[C@@H]1NC(=O)[C@H](CCC(N)=O)NC(=O)[C@@H]2CCCN2C(=O)[C@@H]2CSCc3cc(cc(c3)CSC[C@@H](C(=O)NCC(N)=O)NC(=O)[C@@H]3CCCN3C(=O)[C@@H]3CCCN3C1=O)CSC[C@H](NC(=O)[C@H](C)N)C(=O)N[C@@H]([C@@H](C)O)C(=O)N[C@@H](CCC(N)=O)C(=O)N[C@@H](CCCNC(=N)N)C(=O)N2 (H-ACTQRCPQLPPCG-NH2; linker 2-6-12 via TBMB) | 2.4 µM | 1.5 µM | –
CC(C)[C@@H]1NC(=O)[C@H](CCC(=O)O)NC(=O)[C@H](Cc2ccc(O)cc2)NC(=O)[C@H](CCCNC(=N)N)NC(=O)[C@@H](CO)NC(=O)[C@H](NC(=O)[C@H](C)N)CSCc2cc3cc(c2)CSC[C@@H](C(=O)NCC(N)=O)NC(=O)[C@@H](C)NC(=O)[C@H](CO)NC(=O)CNC(=O)[C@H](CCCNC(=N)N)NC(=O)CNC(=O)[C@H](CCCNC(=N)N)NC(=O)[C@H](CSC3)NC(=O)[C@H](CC(=O)O)NC1=O | – | – | Ki [7]: 0.053 µM
